Calls of active or inactive are those of the source. No cut-off for these calls is given here.
Legend:
[1] = system: Eimeria tenella; assay: Anticoccidial activity in chicken against E. tenella; assay type: functional; parameters: Reduction: concentration or dose not given beside the values
Summary of the method: (§1)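 3-Day-old chicks infected separately with E. tenella or E. acervulina; test compound given mixed in the feed at the stated rates. Activity was scored as percent suppression of oocyst production versus infected, unmedicated controls. Toxicity was judged from average weight gain relative to uninfected controls.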

[2] = system: Eimeria acervulina; assay: Anticoccidial activity in chicken against Eimeria acervulina.; assay type: functional; parameters: Reduction: concentration or dose not given beside the values; summary of the method: as §1
[3] = species on record: Gallus gallus; assay: The compound was tested for anti-coccidial activity in chicken against E. acervulina; Inactive; assay type: functional, organism-based; summary of the method: as §1
[4] = species on record: Gallus gallus; assay: The compound was tested for anti-coccidial activity in chicken against E. brunetti (FS-103) measured at dose 125(ppm in diet); assay type: functional
[5] = species on record: Gallus gallus; assay: The compound was tested for anti-coccidial activity in chicken against E. mitis(LS-84) measured at dose 125(ppm in diet); assay type: functional
[6] = species on record: Gallus gallus; assay: The compound was tested for anti-coccidial activity in chicken against E. acervulina (DP-761) measured at dose 125(ppm in diet); assay type: functional
[7] = species on record: Gallus gallus; assay: The compound was tested for anti-coccidial activity in chicken against E. tenella(DP-761) measured at dose 125(ppm in diet); assay type: functional
[8] = species on record: Gallus gallus; assay: The compound was tested for anti-coccidial activity in chicken against E. maxima(DP-776) measured at dose 125(ppm in diet); assay type: functional
[9] = species on record: Gallus gallus; assay: The compound was tested for anti-coccidial activity in chicken against E. praecox(DP-785) measured at dose 125(ppm in diet); assay type: functional
[10] = species on record: Gallus gallus; assay: The compound was tested for anti-coccidial activity in chicken against E. hagani(DP-786) measured at dose 125(ppm in diet); assay type: functional
[11] = species on record: Gallus gallus; assay: The compound was tested for anti-coccidial activity in chicken against Eimeria praecox (DP-785) measured at dose 100 (ppm in diet); assay type: functional
[12] = species on record: Gallus gallus; assay: The compound was tested for anti-coccidial activity in chicken against Eimeria tenella (DP-761) measured at dose 100 (ppm in diet); assay type: functional
Summary of the method: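 Test article mixed into the feed at the stated rates and given to 3-day-old chicks infected with […]. Each Eimeria species was inoculated separately. Activity was scored as percent suppression of oocyst output relative to infected, unmedicated controls. Toxicity was judged from average weight gain relative to uninfected controls.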

[13] = species on record: Gallus gallus; assay: The compound was tested for anti-coccidial activity in chicken against Eimeria brunetti (FS-103) measured at dose 100 (ppm in diet); assay type: functional
[14] = species on record: Gallus gallus; assay: The compound was tested for anti-coccidial activity in chicken against Eimeria acervulina (DP-761) measured at dose 100 (ppm in diet); assay type: functional
[15] = species on record: Gallus gallus; assay: The compound was tested for anti-coccidial activity in chicken against Eimeria hagani (DP-786) measured at dose 100 (ppm in diet); assay type: functional
[16] = species on record: Gallus gallus; assay: The compound was tested for anti-coccidial activity in chicken against Eimeria maxima (DP-776) measured at dose 100 (ppm in diet); assay type: functional
[17] = species on record: Gallus gallus; assay: The compound was tested for anti-coccidial activity in chicken against Eimeria mitis (LS-84) measured at dose 100 (ppm in diet); assay type: functional
[18] = species on record: Gallus gallus; assay: The compound was tested for anti-coccidial activity in chicken against E. praecox(DP-785) measured at dose 33(ppm in diet); assay type: functional
[19] = species on record: Gallus gallus; assay: The compound was tested for anti-coccidial activity in chicken against E. brunetti (FS-103) measured at dose 33(ppm in diet); assay type: functional
[20] = species on record: Gallus gallus; assay: The compound was tested for anti-coccidial activity in chicken against E. maxima(DP-776) measured at dose 33(ppm in diet); assay type: functional
[21] = species on record: Gallus gallus; assay: The compound was tested for anti-coccidial activity in chicken against E. mitis(LS-84) measured at dose 33(ppm in diet); assay type: functional
[22] = species on record: Gallus gallus; assay: The compound was tested for anti-coccidial activity in chicken against E. tenella(DP-761) measured at dose 33(ppm in diet); assay type: functional
[23] = species on record: Gallus gallus; assay: The compound was tested for anti-coccidial activity in chicken against E. acervulina (DP-761) measured at dose 33(ppm in diet); assay type: functional
[24] = species on record: Gallus gallus; assay: The compound was tested for anti-coccidial activity in chicken against E. hagani(DP-786) measured at dose 33(ppm in diet); assay type: functional
[25] = species on record: Gallus gallus; assay: The compound was tested for anti-coccidial activity in chicken against Eimeria mitis (LS-84) measured at dose 60 (ppm in diet); assay type: functional
[26] = species on record: Gallus gallus; assay: The compound was tested for anti-coccidial activity in chicken against Eimeria brunetti (FS-103) measured at dose 60 (ppm in diet); assay type: functional
[27] = species on record: Gallus gallus; assay: The compound was tested for anti-coccidial activity in chicken against Eimeria praecox (DP-785) measured at dose 60 (ppm in diet); assay type: functional
[28] = species on record: Gallus gallus; assay: The compound was tested for anti-coccidial activity in chicken against Eimeria maxima (DP-776) measured at dose 60 (ppm in diet); assay type: functional
[29] = species on record: Gallus gallus; assay: The compound was tested for anti-coccidial activity in chicken against Eimeria hagani (DP-786) measured at dose 60 (ppm in diet); assay type: functional

In the case of `NC(=O)c1nnn(Cc2cc(Cl)c(C(=O)c3ccc(Br)cc3)c(Cl)c2)c1N`, the Reduction [1] is reported as 90% and the Reduction [2] is reported as 80%.

`NC(=O)c1nnn(Cc2cc(Cl)c(C(=O)c3cc(Cl)cc(Cl)c3)c(Cl)c2)c1N` was tested, and the Reduction [1] was > 99% and the Reduction [2] was > 99%.

In the case of `NC(=O)c1nnn(Cc2cc(Cl)c(C(=O)c3ccc(F)cc3)c(Cl)c2)c1N`, the Reduction [1] is reported as 90% and the Reduction [2] is reported as 90%.

For `NC(=O)c1nnn(Cc2ccc(C(=O)c3c(Cl)cccc3Cl)cc2)c1N`, the MED [1] was > 250 ppm and the MED [2] was > 250 ppm.

In the case of `NC(=O)c1ncn(Cc2ccc(Cl)c(Cl)c2)c1N`, the Reduction [1] is reported as >99% and the Reduction [2] is reported as >99%.

With `NC(=O)c1nnn(Cc2cccc(C(=O)c3ccc(Cl)cc3)c2)c1N` the MED [1] was > 500 ppm and the Reduction [2] was 90%.

For `NC(=O)c1nnn(Cc2ccc(C(=O)c3ccc(Cl)cc3)c(Cl)c2)c1N`, the MED [1] was > 500 ppm and the Reduction [2] was 90%.

`N#Cc1ccc(C(=O)c2c(Cl)cc(Cn3nnc(C(N)=O)c3N)cc2Cl)cc1` showed a Reduction [1] of 90% and a Reduction [2] of 90%.

`NC(=O)c1nnn(Cc2cc(Cl)cc(Cl)c2)c1N` was tested, and the MED [1] was > 125 ppm and the MED [2] was > 125 ppm.

In the case of `NC(=O)c1nnn(Cc2cc(Cl)c(C(=O)c3ccc(C(Cl)=C(Cl)Cl)cc3)c(Cl)c2)c1N`, the Reduction [1] is reported as 80% and the Reduction [2] is reported as 90%.

In the case of `NC(=O)c1nnn(Cc2ccc(Cl)c(Cl)c2)c1N`, the Reduction [1] is reported as 80% and the Reduction [2] is reported as 80%.

Work on `NC(=O)c1nnn(Cc2cc(Cl)c(C(=O)c3ccc(Cl)c(Cl)c3)c(Cl)c2)c1N` yielded a Reduction [1] of 90% and a Reduction [2] of 90%.

`NC(=O)c1nnn(Cc2ccc(C(=O)c3ccc(Cl)cc3Cl)c(Cl)c2)c1N` was tested, and the Reduction [1] was 90% and the MED [2] was > 250 ppm.

For `NC(=O)c1nnn(Cc2ccc(Cl)c(C(=O)c3ccc(Cl)cc3)c2)c1N`, the Reduction [1] was 90% and the Reduction [2] was 90%.

In the case of `NC(=O)c1nnn(Cc2cc(Cl)c(C(=O)c3ccccc3)c(Cl)c2)c1N`, the Reduction [1] is reported as 90% and the Reduction [2] is reported as 90%.

For `NC(=O)c1nnn(Cc2ccc(C(=O)c3ccc(Cl)cc3)cc2)c1N`, the MED [1] was > 500 ppm and the Minimum active dose [2] was > 500 ppm.

In the case of `NC(=O)c1nnn(Cc2cc(F)c(C(=O)c3ccc(Cl)cc3)c(Cl)c2)c1N`, the Reduction [1] is reported as 90% and the Reduction [2] is reported as 90%.

With `NC(=O)c1nnn(Cc2ccc(Cl)cc2)c1N` the MED [1] was > 1000 ppm and the Reduction [2] was 80%.

`NC(=O)c1nnn(Cc2cc(Cl)c(C(=O)c3ccc(I)cc3)c(Cl)c2)c1N` was tested, and the Reduction [1] was >99% and the Reduction [2] was 90%.

For `COC(=O)c1ccc(C(=O)c2c(Cl)cc(Cn3nnc(C(N)=O)c3N)cc2Cl)cc1`, the MED [1] was > 250 ppm and the MED [2] was > 250 ppm.

For `NC(=O)c1nnn(Cc2cc(Cl)c(C(=O)c3ccc(Cl)cc3)c(Br)c2)c1N`, the Reduction [1] was 90% and the Reduction [2] was 90%.

In the case of `NC(=O)c1nnn(Cc2ccc(C(=O)c3c(Cl)cc(Cl)cc3Cl)cc2)c1N`, the MED [1] is reported as > 250 ppm and the Reduction [2] is reported as 90%.

In the case of `NC(=O)c1nnn(Cc2ccccc2)c1N`, the Reduction [3] is reported as “inactive”.

`CCCc1ncc(C[n+]2ccccc2C)c(N)n1.Cl.[Cl-]` [AMPROLIUM] showed a Reduction [1] of 80%, a Reduction [4] of 79% and a Reduction [5] of 36%. It also gave a Reduction [6] of 7%, a Reduction [2] of 80% and a Reduction [7] of 100%. It also gave a Reduction [8] of 0%, a Reduction [9] of 18% and a Reduction [10] of 0%.

`Nc1ncnc2c1ncn2Cc1c(F)cccc1Cl` [ARPRINOCID] showed a Reduction [1] of 80% and a Reduction [2] of 80%.

Work on `CC[C@@H](C(=O)[C@@H](C)[C@@H](O)[C@H](C)CCc1ccc(C)c(O)c1C(=O)O)[C@H]1O[C@](CC)([C@H]2CC[C@](O)(CC)[C@H](C)O2)C[C@@H]1C` [LASALOCID] yielded a Reduction [11] of 34%, a Reduction [1] of 80% and a Reduction [12] of 100%. The Reduction [13] was 100%, the Reduction [2] was 80% and the Reduction [14] was 16%. For the same compound, the Reduction [15] was 74%, the Reduction [16] was 100% and the Reduction [17] was 100%.

For `Cc1cc(C)nc(O)n1.O=C(Nc1ccc([N+](=O)[O-])cc1)Nc1ccc([N+](=O)[O-])cc1` [NICARBAZIN], the Reduction [1] was 80%, the Reduction [4] was 100% and the Reduction [5] was 100%. The Reduction [6] was 0%, the Reduction [2] was 80% and the Reduction [7] was 100%. It also gave a Reduction [8] of 21%, a Reduction [9] of 34% and a Reduction [10] of 0%.

`N=C(N/N=C/c1ccc(Cl)cc1)N/N=C/c1ccc(Cl)cc1` [ROBENIDINE] was tested, and the Reduction [18] was 54%, the Reduction [19] was 100% and the Reduction [1] was 80%. For the same compound, the Reduction [20] was 21%, the Reduction [21] was 100% and the Reduction [22] was 0%. For the same compound, the Reduction [2] was 80%, the Reduction [23] was 99.9% and the Reduction [24] was 0%.

`CC[C@@H](C(=O)[C@@H](C)[C@@H](O)[C@H](C)[C@@H]1O[C@@H]([C@@H](CC)C(=O)O)CC[C@@H]1C)[C@H]1O[C@]2(C=C[C@@H](O)[C@]3(CC[C@@](C)([C@H]4CC[C@](O)(CC)[C@H](C)O4)O3)O2)[C@H](C)C[C@@H]1C` [SALINOMYCIN] showed a Reduction [25] of 91%, a Reduction [1] of 85% and a Reduction [26] of 74%. The Reduction [27] was 62%, the Reduction [28] was 0% and the Reduction [29] was 0%.
